# Rows were chosen to be rich in hits. Some 2.6% of all compounds tested hit in one or more screens of this group.
# CHT PAM: allosterically activates the human high affinity choline transporter; CHT-expressing cells, membrane potential dye, choline EC20; stronger effect = higher value; LV-AA mutant CHT in HEK293 cells; 0.49% of 310,000 active; Q9GZV3; B-score at 10 µM;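 active = initial fluorescence not abnormally high and integrated response B-score, plate-corrected, over 3 SD above library mean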
# Cl transport mod: KCC2 (human) Cl- transport modulation; B-score of Tl+ flux slope (higher = more flux/activation; lower = inhibition) at 10 µM; Q9H2X9; KCC2 cells, thallium flux FluoZin-2 fluorescence; 2.2% of 190,000 active;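 active = thallium flux slope and its plate-corrected score both differing from the plate sample mean at a set confidence after two filtering rounds, in either direction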;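 note: slope of fluorescence scaled to starting intensity during 10 to 20 s after thallium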
# Rad51 HR inh: Rad51 (human) homologous recombination inhibition. Q06609. inhibition, % at 10 µM. hRad51 DNA strand exchange, fluorescence dequenching. 0.085% of 200,000 active;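 active = inhibition above 40% at the single screening dose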
# Target sequence (Q06609 whole entry, looked up): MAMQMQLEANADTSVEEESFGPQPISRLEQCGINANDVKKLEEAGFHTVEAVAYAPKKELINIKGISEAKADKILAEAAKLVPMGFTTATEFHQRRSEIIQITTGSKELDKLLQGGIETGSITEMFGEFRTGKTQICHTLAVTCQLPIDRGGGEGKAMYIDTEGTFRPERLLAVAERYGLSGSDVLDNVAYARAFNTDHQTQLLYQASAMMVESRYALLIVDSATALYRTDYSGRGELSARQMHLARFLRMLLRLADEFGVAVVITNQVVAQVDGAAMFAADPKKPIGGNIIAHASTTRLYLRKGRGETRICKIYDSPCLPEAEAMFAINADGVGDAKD
#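 Material: Human Rad51 nucleoprotein filaments preassembled on unlabelled ssDNA | Also added: Labelled 47-mer dsDNA for strand exchange | Dosing: Single dose, 10 µM final compound | Schedule: 30-min compound preincubation and 15-min exchange, both room temperature | Technique: Fluorescence dequenching at 485/520 nm | Measure: Percent inhibition relative to plate controls and blanks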
# CHT block: inhibits the human high affinity choline transporter; AID 488975; Q9GZV3; 0.86% of 310,000 active; CHT-expressing cells, membrane potential dye, choline response; stronger effect = lower value; B-score at 10 µM;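 active = B-score over 3 SD under the library average, and starting fluorescence ratio not unusually high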;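 note: choline stimulus applied at its EC90 after an EC20 pre-addition; B-score computed on integrated fluorescence ratio after choline addition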
# KCC2 secondary: KCC2 (human) modulation, secondary assay; shares compounds with Cl transport mod; HEK293-KCC2, thallium flux, FluoZin2 fluorescence; stronger effect = higher value; normalised thallium flux (F/F0 slope) at 10 µM; 15% of 3,700 active;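 active = thallium flux slope above the same plate's solvent-only control mean plus 3 SD; inconclusive = the two replicate wells disagree; inactive = no significant difference from solvent-only control wells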
# KCC2 bumet counter: thallium flux despite bumetanide block in KCC2 cells, secondary assay 3; 49% of 3,700 active; shares compounds with Cl transport mod; normalized thallium flux at 10 µM; HEK293-KCC2 + bumetanide/ouabain, thallium flux FluoZin2; stronger effect = higher value;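 active = thallium entry rate above the same plate's blocked-transporter control wells by more than 3 SD; inconclusive = the two repeat wells disagree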;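 note: raw slope of fluorescence over initial fluorescence between 10 and 20 s after thallium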
# KCC2 sec2: KCC2 (human) modulation, second secondary assay. shares compounds with Cl transport mod. HEK293-KCC2, thallium flux FluoZin2 fluorescence; actives lie on both sides; F/F0 rise rate, 10–20 s post-thallium. normalized thallium flux at 10 µM. 23% of 3,700 active. AID 1715;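 active = thallium flux slope more than 3 SD above or below the plate's solvent-only control mean, mostly below; inconclusive = the two repeat wells disagreed; inactive = no significant shift from solvent-only controls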
# HEK293 Tl flux: acts in parental HEK cells, KCC2 counter-screen. shares compounds with Cl transport mod. HEK293 parental cells, thallium flux FluoZin2, ouabain; baseline-ratio fluorescence slope, 10–20 s after thallium. thallium flux rate (normalised fluorescence) at 10 µM. 46% of 3,700 active. AID 1716;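 active = thallium flux rate significantly above the same plate's solvent-only control wells, beyond their mean plus 3 SD; inconclusive = the two replicate wells gave conflicting results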
# KCC2 retest ouab: confirmation of human KCC2 modulators with ouabain; shares compounds with Cl transport mod; HEK293-KCC2, thallium flux FluoZin2 fluorescence; bidirectional: low = inhibitor, high = activator; raw Tl+ flux slope (below DMSO = inhibition, above = activation) at 10 µM; 48% of 3,700 active;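 active = thallium flux slope beyond 3 SD from same-plate DMSO control mean in most replicates, usually higher, sometimes lower; inconclusive = repeat tests gave conflicting results; inactive = no significant difference from controls in most replicates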;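 note: slope of initial-normalized fluorescence between seconds 10 and 20 after thallium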
# HEK293 Tl flux2: counter-screen for KCC2 modulators: effect in parental HEK293 cells. thallium flux FluoZin-2 fluorescence slope. 33% of 3,700 active. shares compounds with Cl transport mod. thallium flux slope at 10 µM. AID 1718;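 active = thallium flux slope above the same plate's solvent-control mean plus 3 SD in both duplicate wells; inconclusive = duplicate wells that disagreed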;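 note: run without ouabain in cells lacking the KCC2 cotransporter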
# A number is an active result; n = inactive; u = inconclusive; x = no result given.
SMILES,CHT PAM,Cl transport mod,Rad51 HR inh,CHT block,KCC2 secondary,KCC2 bumet counter,KCC2 sec2,HEK293 Tl flux,KCC2 retest ouab,HEK293 Tl flux2
CCOC(=O)N/N=C(\CCC(=O)O)c1cccs1,n,7.2,x,n,n,n,n,n,n,n
CCC(=O)NC(Nc1sc2c(c1C(=O)OC)CCN(C)C2)(C(F)(F)F)C(F)(F)F,n,n,n,n,x,x,x,x,x,x
CN(CC(=O)N1CC=C(c2ccccc2)CC1)S(=O)(=O)c1ccc2c(c1)c(=O)n(C)c(=O)n2C,n,-3.87,x,n,n,u,n,n,n,n
CC(=O)CCn1c(=O)n(CCC(C)=O)c(=O)n(CCC(C)=O)c1=O,n,n,n,n,n,u,n,n,n,u
CCOC(=O)/C(C)=N/NC(=O)c1cccc([N+](=O)[O-])c1,n,32,n,n,n,0.026,0.04,0.027,0.034,0.022
COc1cc(NS(=O)(=O)c2ccc(C)cc2)c2ncccc2c1,n,49,n,n,0.028,0.093,n,u,0.062,u
CCOCCn1c(CN2CCCCC2)nc2c1c(=O)n(C)c(=O)n2C,n,x,x,n,x,x,x,x,x,x
COc1ccc(C(=O)C[n+]2cccc3cc(C)ccc32)cc1,n,x,x,n,x,x,x,x,x,x
CC1(C)CC(NS(=O)(=O)c2ccc(Cl)cc2)CC(C)(C)N1,n,x,x,n,x,x,x,x,x,x
CCN(CC)C(=O)CSc1nc2ccc(NC(=O)CSc3nnc(N)s3)cc2s1,n,n,x,n,x,x,x,x,x,x
O=C(NCCCc1ccccc1)c1c(O)nc2sccn2c1=O,n,x,x,n,x,x,x,x,x,x
Cc1ccc(S(=O)(=O)Nc2cccc3cccnc23)cc1,n,13,n,n,u,0.066,n,0.02,0.035,u
O=C(CCCc1c[nH]c2ccccc12)NCc1ccc2c(c1)OCO2,n,-4.47,x,n,n,n,n,n,u,n
O=C(O)CSCC(=O)N1CCN(c2ccnc3cc(Cl)ccc23)CC1,n,x,x,n,x,x,x,x,x,x
O=C(Cc1ccc([N+](=O)[O-])cc1)N/N=C/c1cccnc1,n,x,x,n,x,x,x,x,x,x
Cc1csc(NC(=O)CSc2nccn2Cc2ccco2)n1,n,x,x,n,x,x,x,x,x,x
COc1ccc(-c2noc(N3CCC(C(=O)NCCCN4CCCC(C)C4)CC3)n2)cc1 (stereo not drawn),n,x,x,n,x,x,x,x,x,x
C=CCn1c(SCC(=O)NCC)nc2sc3c(c2c1=O)CCC3,n,x,x,n,x,x,x,x,x,x
N#C/C(=C(/O)COc1ccc(Cl)cc1)c1nc2ccccc2s1,n,-3.7,n,n,n,u,0.023,n,u,n
Cc1nc(NC(=S)NC(=O)c2cccs2)ccc1Br,n,36,x,n,0.014,0.11,n,0.038,0.042,0.012
COc1cc(/C=N/NC(=O)c2c(C)nnn2-c2nonc2N)ccc1O,n,4.7,n,n,n,n,n,n,n,n
CCOc1ccc2nc(NC(=O)CSc3nc(-c4ccccc4)c(C#N)c(=O)[nH]3)sc2c1,x,-3.2,n,x,n,u,n,0.0053,n,n
O=C(Nc1ccc(N2CCOCC2)cc1)c1cn2ccccc2n1,n,x,x,n,x,x,x,x,x,x
Cc1n[nH]c(C)c1Sc1ccccc1[N+](=O)[O-],n,n,n,n,x,x,x,x,x,x
CN(C)c1ccc(NC(=O)c2sc(SCC(=O)Nc3nccs3)nc2N)cc1,n,14,n,n,n,0.0133,n,0.0117,u,0.0145
SMILES,CHT PAM,Cl transport mod,Rad51 HR inh,CHT block,KCC2 secondary,KCC2 bumet counter,KCC2 sec2,HEK293 Tl flux,KCC2 retest ouab,HEK293 Tl flux2
COc1ccc(C(=O)N(c2ccc(OC)cc2)S(=O)(=O)c2cccs2)cc1,n,n,n,n,x,x,x,x,x,x
O=S1(=O)C=C(SCc2cccc(Cl)c2)Nc2ccccc21,n,-3.36,x,n,u,n,n,n,0.0159,n
CCCc1cc2c(=O)c(-c3ccccn3)coc2cc1OC,n,n,n,n,x,x,x,x,x,x
COc1cc(C(=O)NNC(=S)NC(=O)c2ccc(F)cc2)cc(OC)c1OC,n,6.54,n,n,n,0.015,n,0.0137,u,n
O=C(NC(=S)Nc1cccc2cccnc12)c1cccs1,n,2.8,n,n,n,0.0096,n,u,u,n
O=C(N/N=C(\c1ccccc1)c1ccccn1)c1cccc([N+](=O)[O-])c1,n,12,n,n,u,0.028,n,0.02,0.031,0.021
COc1cc2c(cc1OC)C(c1ccc(-c3ccc(Cl)cc3Cl)o1)=NCC2,n,x,x,n,x,x,x,x,x,x
C/C(=N\NC(=O)c1cc([N+](=O)[O-])cc([N+](=O)[O-])c1)c1ccco1,n,38,n,n,0.03,0.075,u,0.038,0.055,0.017
O=C1OC(Nc2ccc(F)cc2F)c2ccccc21 (stereo not drawn),n,x,n,n,n,n,n,n,n,n
COc1cccc(/C=C2\SC(=S)NC2=O)c1OS(=O)(=O)c1ccc(NC(C)=O)cc1,n,-5.85,x,n,u,n,u,0.00553,0.0142,n
COc1ccc(C)cc1NS(=O)(=O)c1cccc2nonc12,n,6.5,x,n,n,0.019,n,n,n,u
O=C(O)C1CC=CCC1C(=O)NCCc1csc(-c2ccccc2)n1 (stereo not drawn),n,n,n,n,x,x,x,x,x,x
CC1CN2C(c3ccc(Cl)cc3)=CSC2=N1 (stereo not drawn),n,x,x,n,x,x,x,x,x,x
NN/C(=C\[N+](=O)[O-])Nc1ccc(Cl)cc1,n,6.7,n,n,n,0.0228,n,0.00999,n,n
N=C1SCC(=O)N1c1ncc(Cc2cccc(Cl)c2)s1,x,8.07,n,x,u,0.0189,n,0.0203,0.0311,u
COC(=O)CSc1ccnc2cc(Cl)ccc12,n,-3.2,n,n,n,u,n,n,n,n
CCOC(=O)C1CCN(C(=O)CN(c2ccc3c(c2)OCO3)S(C)(=O)=O)CC1,n,n,n,n,x,x,x,x,x,x
CS(=O)(=O)N(CC(=O)N/N=C/c1cc2c(cc1Br)OCO2)c1ccccc1Br,n,5.1,x,n,n,n,n,n,n,n
O=C(O)/C=C1\CCCc2ccccc2C1O (stereo not drawn),n,x,x,n,x,x,x,x,x,x
COCCNC(=S)Nc1ccc2nc(N3CCOCC3)cc(C)c2c1,n,x,x,n,x,x,x,x,x,x
O=C(Nc1ccccc1)c1cccc(N2C(=O)C3C4C=CC(C4)C3C2=O)c1 (stereo not drawn),n,x,x,n,x,x,x,x,x,x

# Screens (PubChem BioAssay)
